Measurements reported in ChEMBL document CHEMBL1153798, “Substituted tetrahydroquinolines as potent allosteric inhibitors of reverse transcriptase and its key mutants” (Bioorg Med Chem Lett, 2009).

Legend:
[1] = tested on: Human immunodeficiency virus 1; test: Antiviral activity against HIV1 3B infected human MT4 cells assessed as drug level required for 95% inhibition in the presence of 50% normal human serum; format: functional
Summary of the method: (§1)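 Spread assay: MT-4 human T-lymphoid cells in RPMI 1640 with either 10% FBS or 50% NHS; CIC95 taken as the concentration blocking >95% of virus spread. Wild-type virus H9IIIB or R8 as stated per line. Geometric mean of at least two determinations, individual values within 25% of the mean.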

[2] = tested on: Human immunodeficiency virus 1; test: Antiviral activity against HIV1 3B infected human MT4 cells assessed as drug level required for 95% inhibition in the presence of 10% fetal bovine serum; format: functional; summary of the method: as §1
[3] = Protein binding in human plasma; format: ADME, cell-free; details: read-out: PB
[4] = tested on: Human immunodeficiency virus 1; test: Antiviral activity against HIV1 R8 infected human MT4 cells assessed as drug level required for 95% inhibition in the presence of 50% normal human serum; format: functional; summary of the method: as §1
[5] = tested on: Human immunodeficiency virus 1; test: Antiviral activity against HIV1 R8 infected human MT4 cells assessed as drug level required for 95% inhibition in the presence of 10% fetal bovine serum; format: functional; summary of the method: as §1
[6] = tested on: Human immunodeficiency virus 1; test: Ratio of IC50 for HIV1 carrying reverse transcriptase […]/G190A mutant to IC50 for wild type HIV1 in the presence of 40% normal human serum; format: functional
[7] = tested on: Human immunodeficiency virus 1; test: Antiviral activity against HIV1 carrying reverse transcriptase K103N/P225H mutant infected human MT4 cells by phenoscreen assay in the presence of 40 percent normal human serum; format: functional, organism-based; details: Human immunodeficiency virus 1, MT4
Summary of the method: (§2)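 Phenotypic recombinant-virus assay (Phenoscreen, Monogram Bioscience), run with 40% normal human serum present. IC50 is the compound concentration in cell culture that inhibits viral replication by 50%.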

[8] = Inhibition of HIV1 reverse transcriptase K103 mutant
[9] = tested on: Human immunodeficiency virus 1; test: Antiviral activity against HIV1 infected human MT4 cells by phenoscreen assay in the presence of 40 percent normal human serum; format: functional, organism-based; details: Human immunodeficiency virus 1, MT4
[10] = Half life in Sprague-Dawley rat at 10 mg/kg, po and 2 mg/kg, iv; format: ADME, organism-based; details: in vivo
[11] = tested on: Human immunodeficiency virus 1; test: Ratio of IC50 for HIV1 carrying reverse transcriptase K103N/G190A mutant to IC50 for wild type HIV1 in the presence of 40% normal human serum; format: functional
[12] = tested on: Human immunodeficiency virus 1; test: Ratio of IC50 for HIV1 carrying reverse transcriptase […]/ Y181C/G190A mutant to IC50 for wild type HIV1 in the presence of 40% normal human serum; format: functional
[13] = tested on: Human immunodeficiency virus 1; test: Antiviral activity against HIV1 carrying reverse transcriptase G190A mutant infected human MT4 cells by phenoscreen assay in the presence of 40 percent normal human serum; details: Human immunodeficiency virus 1, MT4
[14] = tested on: Human immunodeficiency virus 1; test: Ratio of IC50 for HIV1 carrying reverse transcriptase V106A/G190A/F227L mutant to IC50 for wild type HIV1 in the presence of 40% normal human serum; format: functional
[15] = tested on: Human immunodeficiency virus 1; test: Antiviral activity against HIV1 carrying reverse transcriptase G190S mutant infected human MT4 cells by phenoscreen assay in the presence of 40 percent normal human serum; details: Human immunodeficiency virus 1, MT4
[16] = tested on: Human immunodeficiency virus 1; test: Antiviral activity against HIV1 carrying reverse transcriptase V106A/G190A/F227L mutant infected human MT4 cells by phenoscreen assay in the presence of 40 percent normal human serum; format: functional, organism-based; details: Human immunodeficiency virus 1, MT4; summary of the method: as §2
[17] = tested on: Human immunodeficiency virus 1; test: Antiviral activity against HIV1 carrying reverse transcriptase […]/G190A mutant infected human MT4 cells in the presence of 40 percent normal human serum; format: functional; summary of the method: as §2
[18] = tested on: Human immunodeficiency virus 1; test: Ratio of IC50 for HIV1 carrying reverse transcriptase K103N mutant to IC50 for wild type HIV1 in the presence of 40% normal human serum; format: functional
Rattus norvegicus = test: Hepatic clearance in rat at 10 mg/kg, po and 2 mg/kg, iv; details: in vivo
[19] = tested on: Human immunodeficiency virus 1; test: Ratio of IC50 for HIV1 carrying reverse transcriptase […] mutant to IC50 for wild type HIV1 in the presence of 40% normal human serum; format: functional
[20] = tested on: Human immunodeficiency virus 1; test: Ratio of IC50 for HIV1 carrying reverse transcriptase K103N/V179E mutant to IC50 for wild type HIV1 in the presence of 40% normal human serum; format: functional
[21] = tested on: Human immunodeficiency virus 1; test: Ratio of IC50 for HIV1 carrying reverse transcriptase G190S mutant to IC50 for wild type HIV1 in the presence of 40% normal human serum; format: functional
[22] = tested on: Human immunodeficiency virus 1; test: Antiviral activity against HIV1 carrying reverse transcriptase K103N/G190A mutant infected human MT4 cells by phenoscreen assay in the presence of 40 percent normal human serum; format: functional, organism-based; details: Human immunodeficiency virus 1, MT4; summary of the method: as §2
[23] = tested on: Human immunodeficiency virus 1; test: Ratio of IC50 for HIV1 carrying reverse transcriptase K103N/P225H mutant to IC50 for wild type HIV1 in the presence of 40% normal human serum; format: functional
[24] = tested on: Human immunodeficiency virus 1; test: Antiviral activity against HIV1 carrying reverse transcriptase Y188L mutant infected human MT4 cells by phenoscreen assay in the presence of 40 percent normal human serum; format: functional, organism-based; details: Human immunodeficiency virus 1, MT4; summary of the method: as §2
[25] = tested on: Human immunodeficiency virus 1; test: Antiviral activity against HIV1 carrying reverse transcriptase K101E/ Y181C/G190A mutant infected human MT4 cells by phenoscreen assay in the presence of 40 percent normal human serum; details: Human immunodeficiency virus 1, MT4
[26] = tested on: Human immunodeficiency virus 1; test: Antiviral activity against HIV1 carrying reverse transcriptase K101E/G190A mutant infected human MT4 cells by phenoscreen assay in the presence of 40 percent normal human serum; details: Human immunodeficiency virus 1, MT4
[27] = tested on: Human immunodeficiency virus 1; test: Antiviral activity against HIV1 carrying reverse transcriptase K103N/V179E mutant infected human MT4 cells by phenoscreen assay in the presence of 40 percent normal human serum; format: functional, organism-based; details: Human immunodeficiency virus 1, MT4; summary of the method: as §2
[28] = tested on: Human immunodeficiency virus 1; test: Ratio of IC50 for HIV1 carrying reverse transcriptase Y188L mutant to IC50 for wild type HIV1 in the presence of 40% normal human serum; format: functional
[29] = tested on: Human immunodeficiency virus 1; test: Antiviral activity against HIV1 carrying reverse transcriptase Y181C/G190A mutant infected human MT4 cells by phenoscreen assay in the presence of 40 percent normal human serum; format: functional, organism-based; details: Human immunodeficiency virus 1, MT4; summary of the method: as §2
[30] = tested on: Human immunodeficiency virus 1; test: Ratio of IC50 for HIV1 carrying reverse transcriptase Y181C mutant to IC50 for wild type HIV1 in the presence of 40% normal human serum; format: functional
[31] = tested on: Human immunodeficiency virus 1; test: Antiviral activity against HIV1 carrying reverse transcriptase K103N mutant infected human MT4 cells by phenoscreen assay in the presence of 40 percent normal human serum; format: functional, organism-based; details: Human immunodeficiency virus 1, MT4; summary of the method: as §2
[32] = tested on: Human immunodeficiency virus 1; test: Antiviral activity against HIV1 carrying reverse transcriptase K103N/ Y181C/G190A mutant infected human MT4 cells by phenoscreen assay in the presence of 40 percent normal human serum; format: functional, organism-based; details: Human immunodeficiency virus 1, MT4; summary of the method: as §2
[33] = tested on: Human immunodeficiency virus 1; test: Antiviral activity against HIV1 carrying reverse transcriptase […] mutant infected human MT4 cells by phenoscreen assay in the presence of 40 percent normal human serum; format: functional, organism-based; details: Human immunodeficiency virus 1, MT4; summary of the method: as §2
[34] = tested on: Human immunodeficiency virus 1; test: Antiviral activity against HIV1 carrying reverse transcriptase Y181C mutant infected human MT4 cells by phenoscreen assay in the presence of 40 percent normal human serum; format: functional, organism-based; details: Human immunodeficiency virus 1, MT4; summary of the method: as §2
[35] = tested on: Human immunodeficiency virus 1; test: Ratio of IC50 for HIV1 carrying reverse transcriptase G190A mutant to IC50 for wild type HIV1 in the presence of 40% normal human serum; format: functional
[36] = tested on: Human immunodeficiency virus 1; test: Ratio of IC50 for HIV1 carrying reverse transcriptase Y181C/G190A mutant to IC50 for wild type HIV1 in the presence of 40% normal human serum; format: functional
[37] = tested on: Human immunodeficiency virus 1; test: Ratio of IC50 for HIV1 carrying reverse transcriptase K103N/Y181C mutant to IC50 for wild type HIV1 in the presence of 40% normal human serum; format: functional

Cc1ccc2c(c1)CCCN2C(=O)SCC(=O)Nc1ccc(S(N)(=O)=O)cc1Cl
ID95 [1]: 396 nM | ID95 [2]: 78 nM | fraction unbound [3]: 0.01

O=C(CSC(=O)N1CCCc2cc(Cl)cc(Cl)c21)Nc1ccc(C(=O)NCc2ccccc2)cc1Cl
Activity [4]: 307 nM | Activity [5]: 63 nM

CS(=O)(=O)c1ccc(NC(=O)CSC(=O)N2CCCc3cc(Cl)cc(Cl)c32)c(Cl)c1
fold change (FC) [6]: >56 | IC50 [7]: 9.3 nM | IC50 [8]: 3 nM | IC50 [9]: 4.5 nM | half-life [10]: 1.7 h | fold change (FC) [11]: 21.3 | Activity [4]: 5.7 nM | fold change (FC) [12]: >56 | IC50 [13]: 157 nM | fold change (FC) [14]: >56 | IC50 [15]: > 250 nM | IC50 [16]: > 250 nM | fold change (FC) [17]: >56 | fold change (FC) [18]: 0.4 | CL (Rattus norvegicus): 84 mL/min/kg | fold change (FC) [19]: 11 | fold change (FC) [20]: 1.7 | fold change (FC) [21]: >56 | IC50 [22]: 57.2 nM | fold change (FC) [23]: 2.1 | IC50 [24]: > 250 nM | IC50 [25]: > 250 nM | IC50 [26]: > 250 nM | IC50 [27]: 7.5 nM | fold change (FC) [28]: >56 | Activity [5]: 5.6 nM | IC50 [29]: > 250 nM | fold change (FC) [30]: 19 | IC50 [31]: 2 nM | IC50 [32]: > 250 nM | IC50 [33]: 50.5 nM | IC50 [34]: 86.6 nM | fold change (FC) [35]: 34.8 | fold change (FC) [36]: >56 | fold change (FC) [37]: 33.2

NCCCNC(=O)c1ccc(NC(=O)CSC(=O)N2CCCc3cc(Cl)cc(Cl)c32)c(Cl)c1
Activity [4]: 34 nM | Activity [5]: 97 nM
